Assay results published in ChEMBL document CHEMBL3616366, “Design, synthesis and biological activity of new amides derived from 3-methyl-3-phenyl-2,5-dioxo-pyrrolidin-1-yl-acetic acid” (Eur J Med Chem, 2015).
The source made the active and inactive calls. The rule behind the calls is not given here.

Tests used:
[1] = tested on: Mus musculus; assay: Anticonvulsant activity in albino CD-1 mouse assessed as protection against maximal electroshock-induced seizure at 30 to 300 mg/kg, ip measured after 2.0 hrs; format: functional; details: for minimal effective dose: CD-1, ip, read-out: MED
Summary of the method: (§1)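 Male CD-1 mice (16–26 g), compound suspended in 0.5% methylcellulose/water, i.p. at 30, 100, 300 mg/kg; four mice per group, each used once. Electroconvulsion by electrical stimulus 0.2 s at 50 Hz; protection scored at 0.5 and 2 h. Value is minimum dose showing activity.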

[2] = tested on: Mus musculus; assay: Anticonvulsant activity in ip dosed albino CD-1 mouse assessed as protection against subcutaneous pentylenetetrazole-induced seizure measured as time to peak effect; format: functional
Summary of the method: (§2)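 Quantitative work at time of peak effect previously estimated in screening; groups of six mice given various i.p. doses until ≥3 points within 10–90% seizure protection (MES or scPTZ) or minimal motor impairment on rotarod (10 rpm, failure to hold ≥1 min).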

[3] = tested on: Mus musculus; assay: Anticonvulsant activity in albino CD-1 mouse assessed as protection against maximal electroshock-induced seizure at 30 to 300 mg/kg, ip measured after 0.5 hrs; format: functional; details: for minimal effective dose: CD-1, ip, read-out: MED; summary of the method: as §1
[4] = tested on: Mus musculus; assay: Anticonvulsant activity in albino CD-1 mouse assessed as protection against subcutaneous pentylenetetrazole-induced seizure at 30 to 300 mg/kg, ip measured after 2.0 hrs; format: functional; details: for minimal effective dose: CD-1, 2 h, read-out: MED
Summary of the method: (§3)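 Male CD-1 mice given compound i.p. (0.5% methylcellulose suspension) at 30, 100, 300 mg/kg, four per group; pentylenetetrazole 85 mg/kg s.c. at 0.5 or 2 h. Absence of clonic convulsions (≥5 s) over 30 min observation counts as protection. Minimum active dose reported.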

[5] = tested on: Mus musculus; assay: Neurotoxicity in albino CD-1 mouse assessed as motor impairment at 30 to 300 mg/kg mg/kg, ip measured after 0.5 hrs by rotarod test; format: toxicity, organism-based; details: in vivo
Summary of the method: (§4)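 Rotarod in male CD-1 mice at 0.5 and 2 h after i.p. 30, 100 or 300 mg/kg (methylcellulose suspension); motor impairment = inability to keep balance on rod turning at 10 rpm for at least 1 min. Minimum neurotoxic dose reported.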

[6] = tested on: Mus musculus; assay: Anticonvulsant activity in ip dosed albino CD-1 mouse assessed as protection against maximal electroshock-induced seizure measured as time to peak effect; format: functional; summary of the method: as §2
[7] = tested on: Mus musculus; assay: Anticonvulsant activity in albino CD-1 mouse assessed as protection against subcutaneous pentylenetetrazole-induced seizure at 30 to 300 mg/kg, ip measured after 0.5 hrs; format: functional; details: for minimal effective dose: CD-1, 0.5 h, read-out: MED; summary of the method: as §3
[8] = tested on: Mus musculus; assay: Neurotoxicity in albino CD-1 mouse assessed as motor impairment at 30 to 300 mg/kg mg/kg, ip measured after 2 hrs by rotarod test; format: toxicity, organism-based; details: in vivo; summary of the method: as §4
[9] = tested on: Mus musculus; assay: Anticonvulsant activity in ip dosed albino CD-1 mouse assessed as protection against subcutaneous pentylenetetrazole-induced seizure; format: functional; summary of the method: as §2
[10] = Neurotoxicity in ip dosed albino CD-1 mouse assessed as motor impairment by rotarod test; format: toxicity, organism-based; details: in vivo; summary of the method: as §2
[11] = Protective index, ratio of TD50 for neurotoxicity in ip dosed albino CD-1 mouse to ED50 for anticonvulsant activity in ip dosed subcutaneous pentylenetetrazole-induced seizure albino CD-1 mouse model; format: toxicity, organism-based; details: in vivo, read-out: Ratio TD50/ED50
Summary of the method: (§5)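 Protective index computed as TD50 (rotarod) divided by ED50 (MES or scPTZ), both from probit analysis on groups of six i.p.-dosed mice.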

[12] = tested on: Mus musculus; assay: Anticonvulsant activity in ip dosed albino CD-1 mouse assessed as protection against 6 Hz current-induced seizure measured after 2.0 hrs; format: functional; details: CD-1, ip, read-out: MED
Summary of the method: (§6)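 6-Hz psychomotor test: corneal stimulation 32 mA, 0.2 ms monopolar rectangular pulses at 6 Hz for 3 s, mice restrained then released to observation cage. Protected if normal exploratory behaviour resumes within 10 s. Doses 30, 100, 300 mg/kg i.p.; read at 0.5 and 2 h; minimum active dose.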

[13] = tested on: Mus musculus; assay: Anticonvulsant activity in ip dosed albino CD-1 mouse assessed as protection against 6 Hz current-induced seizure measured after 0.5 hrs; format: functional; details: CD-1, ip, read-out: MED; summary of the method: as §6
[14] = tested on: Mus musculus; assay: Anticonvulsant activity in ip dosed albino CD-1 mouse assessed as protection against maximal electroshock-induced seizure; format: functional; details: CD-1, ip; summary of the method: as §2
[15] = Protective index, ratio of TD50 for neurotoxicity in ip dosed albino CD-1 mouse to ED50 for anticonvulsant activity in ip dosed maximal electoshock-induced seizure albino CD-1 mouse model; format: toxicity, organism-based; details: in vivo, read-out: Ratio TD50/ED50; summary of the method: as §5
[16] = species: Rattus norvegicus; assay: Displacement of [3H]BTX from voltage-sensitive sodium channel site2 in rat cerebral cortex at 100 uM measured after 60.0 mins by scintillation counting; format: tissue-based

CCCC(CCC)C(=O)O [VALPROIC ACID]
MED [1]: inactive | Time [2]: 0.5 h | minimal effective dose [3]: 300 mg/kg | MED [4]: inactive | MTC [5]: Non-toxic | Time [6]: 0.5 h | minimal effective dose [7]: 300 mg/kg | MTC [8]: Non-toxic

CC1(c2ccccc2)CC(=O)N(CC(=O)N2CCN(c3ncccn3)CC2)C1=O (stereo unspecified)
MED [1]: inactive | MED [3]: inactive | minimal effective dose [4]: 100 mg/kg | MTC [5]: Non-toxic | MED [7]: inactive | MTC [8]: Non-toxic

CC1(c2ccccc2)CC(=O)N(CC(=O)N2CCN(c3cccc(Cl)c3Cl)CC2)C1=O (stereo unspecified)
MED [1]: inactive | MED [3]: inactive | MED [4]: inactive | MTC [5]: Non-toxic | minimal effective dose [7]: 300 mg/kg | MTC [8]: Non-toxic

CC1(c2ccccc2)CC(=O)N(CC(=O)N2CCN(c3ccc(Cl)cc3)CC2)C1=O (stereo unspecified)
MED [1]: inactive | MED [3]: inactive | minimal effective dose [4]: 300 mg/kg | MTC [5]: Non-toxic | minimal effective dose [7]: 300 mg/kg | MTC [8]: Non-toxic

Cc1ccccc1N1CCN(C(=O)CN2C(=O)CC(C)(c3ccccc3)C2=O)CC1 (stereo unspecified)
MED [1]: inactive | MED [3]: inactive | MED [4]: inactive | MTC [5]: Non-toxic | MED [7]: inactive | MTC [8]: Non-toxic

CC1(c2ccccc2)CC(=O)N(CC(=O)N2CCN(Cc3ccccc3)CC2)C1=O (stereo unspecified)
MED [1]: inactive | ED50 [9]: 96.5 mg/kg | Time [2]: 0.5 h | TD50 [10]: 205 mg/kg | MED [3]: inactive | minimal effective dose [4]: 300 mg/kg | MTC [5]: 300 mg/kg | Time [6]: 0.5 h | selectivity ratio [11]: 2.12 | minimal effective dose [7]: 100 mg/kg | MTC [8]: 300 mg/kg

Cc1cccc(N2CCN(C(=O)CN3C(=O)CC(C)(c4ccccc4)C3=O)CC2)c1 (stereo unspecified)
minimal effective dose [1]: 300 mg/kg | minimal effective dose [3]: 100 mg/kg | MED [4]: inactive | MTC [5]: 300 mg/kg | MED [7]: inactive | MTC [8]: 300 mg/kg

CC1(c2ccccc2)CC(=O)N(CC(=O)N2CCN(c3cccc(C(F)(F)F)c3)CC2)C1=O (stereo unspecified)
minimal effective dose [1]: 300 mg/kg | minimal effective dose [3]: 300 mg/kg | MED [4]: inactive | minimal effective dose [12]: 300 mg/kg | MTC [5]: Non-toxic | minimal effective dose [13]: 300 mg/kg | MED [7]: inactive | MTC [8]: Non-toxic

O=C1NC(=O)C(c2ccccc2)(c2ccccc2)N1 [PHENYTOIN]
minimal effective dose [1]: 30 mg/kg | ED50 [14]: 6.65 mg/kg | ED50 [9]: > 500 mg/kg | Time [2]: 1 h | TD50 [10]: 59.9 mg/kg | minimal effective dose [3]: 30 mg/kg | MED [4]: inactive | MTC [5]: 100 mg/kg | Time [6]: 1 h | MED [7]: inactive | selectivity ratio [15]: 5.56 | MTC [8]: 100 mg/kg

CCC1(C)CC(=O)NC1=O (stereo unspecified) [ETHOSUXIMIDE]
MED [1]: inactive | ED50 [14]: > 500 mg/kg | Time [2]: 0.25 h | MED [3]: inactive | minimal effective dose [4]: 300 mg/kg | MTC [5]: Non-toxic | Time [6]: 0.25 h | minimal effective dose [7]: 100 mg/kg | MTC [8]: Non-toxic

CC1(c2ccccc2)CC(=O)N(CC(=O)N2CCN(c3cccc(Cl)c3)CC2)C1=O (stereo unspecified)
minimal effective dose [1]: 300 mg/kg | ED50 [14]: 215 mg/kg | Time [2]: 2 h | TD50 [10]: > 500 mg/kg | minimal effective dose [3]: 300 mg/kg | MED [4]: inactive | MTC [5]: Non-toxic | Time [6]: 2 h | MED [7]: inactive | selectivity ratio [15]: > 2.32 | MTC [8]: Non-toxic

CC1(c2ccccc2)CC(=O)N(CC(=O)N2CCOCC2)C1=O (stereo unspecified)
minimal effective dose [1]: 300 mg/kg | minimal effective dose [3]: 300 mg/kg | minimal effective dose [4]: 300 mg/kg | minimal effective dose [12]: 100 mg/kg | MTC [5]: Non-toxic | minimal effective dose [13]: 100 mg/kg | minimal effective dose [7]: 300 mg/kg | MTC [8]: Non-toxic

COc1cccc(N2CCN(C(=O)CN3C(=O)CC(C)(c4ccccc4)C3=O)CC2)c1 (stereo unspecified)
MED [1]: inactive | MED [3]: inactive | MED [4]: inactive | MTC [5]: Non-toxic | minimal effective dose [7]: 100 mg/kg | MTC [8]: Non-toxic

CC1(c2ccccc2)CC(=O)N(CC(=O)N2CCN(c3ccccc3)CC2)C1=O (stereo unspecified)
MED [1]: inactive | ED50 [9]: 40.9 mg/kg | Time [2]: 0.5 h | TD50 [10]: > 500 mg/kg | minimal effective dose [3]: 300 mg/kg | minimal effective dose [4]: 300 mg/kg | MTC [5]: Non-toxic | inhibition [16]: 34.2% | Time [6]: 0.5 h | selectivity ratio [11]: > 12.2 | minimal effective dose [7]: 100 mg/kg | MTC [8]: Non-toxic

CC1(c2ccccc2)CC(=O)N(CC(=O)N2CCN(c3ccccc3Cl)CC2)C1=O (stereo unspecified)
MED [1]: inactive | ED50 [9]: 120 mg/kg | Time [2]: 2 h | TD50 [10]: > 500 mg/kg | MED [3]: inactive | minimal effective dose [4]: 100 mg/kg | MTC [5]: Non-toxic | Time [6]: 2 h | selectivity ratio [11]: > 4.16 | MED [7]: inactive | MTC [8]: Non-toxic
